The subject of one experiment is Mus musculus. In words: Antiinflammatory activity against arachidonic acid-induced ear edema in Balb/C mouse at 300 ug/ear administered topically 1 hr before arachidonic acid challenge measured after 60 mins. It counts as functional. A digest of the protocol:
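Topical application in 100 µL acetone (compound 300 µg, indomethacin 300 µg positive control, vehicle alone) to mouse ear; oedema induced with arachidonic acid (4 mg). Ear width measured with a micrometer screw gauge before and 60 min after induction. Oedema expressed as percentage of normal by comparing left and right ear widths. n = 4–8 per group.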

Experiment [1] has as its system Ileum. In words: Muscle relaxant activity in potassium-depolarized guinea pig ileum assessed as inhibition of calcium-induced contraction at 10 nM. The settings on record: Cavia porcellus. It counts as functional. In a few lines: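 Isolated guinea-pig ileum, depolarised with potassium, in which calcium (2.5 mM) induced a sustained contraction. The agent was applied at 1 × 10^-8 M, and activity was expressed as percent inhibition of the calcium contracture. Values are given as mean with SEM, n = 6.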

The subject of experiment [2] is RBL-2H3. Briefly: Antiinflammatory activity against calcium ionophore A23187-induced beta-hexosaminidase release from rat RBL2H3 cells at 10 uM after 30 mins. It counts as functional. The conditions noted are these: RBL-2H3, 0.5 h. In a few lines: (§1)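 RBL-2H3 cells plated at 1 × 10⁵ cells/cm² in 24-well plates and allowed to adhere ≥3 h. Medium replaced with fresh medium containing calcium ionophore A23187 plus compound (0.3–50 µM range; DMSO 0.5% solvent control). Incubation 30 min, 37 °C, 5% CO₂. Supernatant β-hexosaminidase measured with p-nitrophenyl N-acetyl-glucosaminide in citrate pH 4.5 for 1 h at 37 °C, stopped with NaOH, read at 405 nm. Values are % of total (Triton X-100 lysate), spontaneous release subtracted. Triplicate.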

Experiment [3] has as its system Ileum. In words: Muscle relaxant activity in potassium-depolarized guinea pig ileum assessed as inhibition of calcium-induced contraction at 10 uM. It counts as functional. The conditions noted are these: Cavia porcellus. In a few lines: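 Isolated guinea-pig ileum depolarised with potassium; sustained contraction induced by calcium (2.5 mM). Test compounds at 1 × 10⁻⁵ M, with nifedipine 1 × 10⁻⁸ M as reference. Result expressed as % inhibition of the calcium contracture. Mean ± SEM, n = 6–12.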

In experiment [4] the test system is RBL-2H3. Briefly: Antiinflammatory activity against calcium ionophore A23187-induced beta-hexosaminidase release in rat RBL2H3 cells at 50 uM after 30 mins. The settings on record: RBL-2H3, 0.5 h. It is filed as functional. In a few lines:
as §1

Experiment [5] concerns RBL-2H3. Briefly: Antiinflammatory activity against calcium ionophore A23187-induced beta-hexosaminidase release from rat RBL2H3 cells after 30 mins. It counts as functional, cell-based. A digest of the protocol:
as §1

Molecules are shown by their SMILES.

`COc1ccc2c(c1)c(CC(=O)O)c(C)n2C(=O)c1ccc(Cl)cc1` [INDOMETHACIN]: the “inhibition (INH)” value with Mus musculus is 50%.

For `COC(=O)C1=C(C)NC(C)=C(C(=O)OC)C1c1ccccc1[N+](=O)[O-]` [NIFEDIPINE], the inhibition at 0.01 µM in the experiment on Ileum [1] was 48.1%.

For `O[C@H]1c2ccccc2C[C@@]1(Cc1ccccc1)C1=Cc2ccccc2C1`, the inhibition at 10 µM in the experiment on RBL-2H3 [2] is 40%; in the experiment with Ileum [3], 36.4%. In addition, the “inhibition (INH)” value with Mus musculus is 59%. Also, in the experiment with RBL-2H3 [4], the inhibition at 50 µM was 75%. In the experiment with RBL-2H3 [5], the inhibition entry is “Dose-dependent effect”.

`O[C@H]1c2ccccc2C[C@]1(Cc1ccccc1)C1=Cc2ccccc2C1`: the inhibition at 10 µM in the experiment on RBL-2H3 [2] was 45%; in the experiment on Ileum [3], 18.9%. In addition, in the experiment with Mus musculus, the “inhibition (INH)” value was found to be 45%. In addition, the inhibition at 50 µM in the experiment with RBL-2H3 [4] came out at 96%. In the experiment with RBL-2H3 [5], the inhibition result is “Dose-dependent effect”.

These data come from ChEMBL document CHEMBL1156047, “Diastereoisomers of 2-benzyl-2, 3-dihydro-2-(1H-inden-2-yl)-1H-inden-1-ol: potential anti-inflammatory agents” (2009).
